Here are results for 48 sequences from the EternaBench riboswitch data.

This data set deals with MS2 coat protein. In words: apparent Kd, MS2 coat protein; higher = weaker binding; RNA-MaP array; FMN 200 µM where present. In short, it runs like this: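 Stalled E. coli RNA polymerase transcribed the designs on Illumina sequencing-chip clusters. SNAP-549-labelled MS2 coat protein was titrated from 0.7 or 1.5 nM, doubling to 3 µM, without and then with constant ligand, in 100 mM Tris-HCl pH 7.5, 80 mM KCl, 4 mM MgCl2, BSA, DTT, yeast tRNA and Tween-20. Per-cluster binding curves were fitted to green signal normalised to red-channel RNA signal and control-cluster median Fmax. The apparent Kd is the median of the filtered fits.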

Where [1] appears, read: designed as: OFF switch for flavin mononucleotide, no ligand.
Setting [2] is: ligand present: flavin mononucleotide, designed as: OFF switch for flavin mononucleotide.
Setting [3] is: designed as: ON switch for flavin mononucleotide, no ligand.
Where [4] appears, read: ligand present: flavin mononucleotide, designed as: ON switch for flavin mononucleotide.

The term apparent Kd denotes the concentration giving half-maximal binding under the conditions of the assay. On to “AGUCCACAUGAGGAUCACCCAUGUCAGGAUAUCUGCUGGAAGAGGGCAGAAAGCCAGGAGAGAAGGGACCUGGG”, for which the “apparent Kd” value by setting is: under setting [1], 0.0379 µM; under setting [2], 0.0745 µM. Turning to “GUAGCAUACCGAGGAUAUUCAUAUAAUAAAUAAACAUGAGGAUCACCCAUGUGGCGAAAGCCAAGGGAGAAGGCGGAAUGCUAC”, the “apparent Kd” value runs as follows: under setting [3], 0.315 µM; under setting [4], 0.0264 µM. Take “GAGAAGUCAGGAUAUGCAUGGCGGGACUUGCGUCGUGGCGUGCAGAAGGGACAUGAGGAUCACCCAUGUGGAGC”: the “apparent Kd” value by setting is: under setting [1], 0.114 µM; under setting [2], 0.161 µM. The like results for “UUGUUAUAUGUAGGAUAUGCGUGUUAUUAUUAUGCAGAAGGACAUGAGGAUCACCCAUGUGUAUUAUUAUUAUAUAUUAUAUAU” were, in that order, 0.0203 µM and 0.0181 µM. With “AUCGGGUCAGGAUAUUGUUAGUUUAGUUGUUUGUAUUAGUUCGAGAAGGGACAUGAGGAUCACCCAUGUGGUAA”, the “apparent Kd” value under setting [1] was determined as 0.0584 µM and the “apparent Kd” value under setting [2] came out at 0.0732 µM. The like results for “AAACUGCAUGUGAGGAUAUGCACCGACUAAACCGGGCAGAAGGCACAUGAGGAUCACCCAUGUCAUCCUAUUGC” were, in that order, 0.00862 µM and 0.0181 µM. For “UUCAUCAAUGAAGGAUAUCUAUAUCCAACAUGAGGAUCACCCAUGUUGAGGAUCACCUAUGUAAAGGAGAAGGUUAAUAUAACU”, the “apparent Kd” value runs as follows: under setting [3], 0.00683 µM; under setting [4], 0.00632 µM.

Take “UGGUACUAGCGAGGAUAUGGGAAGAUACAUGAGGAUCACCCAUGUUUAAGAAUGCCGAGAGGCAACUAGAAGGCCCUAGUACCU”: the “apparent Kd” value runs as follows: under setting [3], 0.456 µM; under setting [4], 0.0694 µM. Regarding “CAUAUCCAAGGAUAUACGAUGGCUCCUUCCAUCGUGUGACCACAUGAGGAUCACCCAUGUAGAAGGUGGAUAUU”, the “apparent Kd” value is, setting by setting: under setting [1], 0.0232 µM; under setting [2], 0.024 µM. The like results for “GGUGCCAUGUAGAAGGCAGAUCUGAUUCAGAUCUGAGGAUAUACAUGAGGAUCACCCAUGUAAAGGCACCUCACGAGAGUGCAA” were, in that order, 0.0105 µM and 0.0346 µM.

Regarding “GGAUUACAUGAGGAUCACCCAUGUGAGGAUAUCGAUGUCCUAGGUCAAGUGCGGGACUCGAGAAGGCACUUGGA”, the “apparent Kd” value came to 0.0524 µM under setting [1] and 0.0289 µM under setting [2]. In the case of “GGGCUGUCAGGAUAUCCCGGGUUUGGGUAAACCCGGGCCCGGGAGAAGGGACAUGAGGAUCACCCAUGUGGCCC”, the “apparent Kd” value reads like this: under setting [1], 0.0321 µM; under setting [2], 0.0318 µM. For “GGAAAUCAUGUAGGAUAUGCAUGGCGAAGCUACGCAGAAGGACAUGAGGAUCACCCAUGUUCUGGCUACCGAGUUCGGUGGCAA”, the “apparent Kd” value by setting is: under setting [1], 0.0225 µM; under setting [2], 0.104 µM. The like results for “UAUAUAUAGUAAGGAUAUGUAUAUAUUUUGUAAACAGAAGGUACUGACAUGAGGAUCACCCAUGUUUUAGUGUGGGCAUGUAGA” were, in that order, 0.0808 µM and 0.13 µM. With “CUGUGACGGAUCCAGAAUUACAACAUGAGGAUCACCCAUGUACAGGAUAUCGGGUUGAUAGGCGCCGAGAAGGGUAUGAUCACG”, the “apparent Kd” value reads like this: under setting [1], 0.137 µM; under setting [2], 0.121 µM. As to “AAAACAUGAGGAUCACCCAUGUUAAGAUCGGUCAAUAGAAGUGAGGAUAUACGAAGUUAAGGCUGGUAGAAGGCACUGGGUACA”, the “apparent Kd” value worked out at 0.0435 µM under setting [3] and 0.0371 µM under setting [4].

As for “CCUCGACAUGAGGAUCACCCAUGUCAGGAUAUUGUGUAUCGGGUUUUUUACGGAAAGGCGAGAAGGGAUGUGUG”, the “apparent Kd” value reads like this: under setting [1], 0.0184 µM; under setting [2], 0.0169 µM.

As to “CCGGUUGGCGCAGGAUAUACAUGAGGAUCACCCAUGUUCAUCAGGAUCACCGAUGAGUUUUUGUUGUAGAAGGGUGGCCCGGCC”, the “apparent Kd” value is, setting by setting: under setting [1], 0.0352 µM; under setting [2], 0.0372 µM. The like results for “AUCAUGUAAGGAUAUGACUACAUAAAAAAAAAAAAAUGUAGUCAGAAGGUACAUGAGGAUCACCCAUGUACAAA” were, in that order, 0.0222 µM and 0.0237 µM. Consider “GUCAGCUCGUGAGGAUAUACAUGUGCUGGAAACAGCACUAUUGAGUUCACAUGAGGAUCACCCAUGUAGAAGGCACGAGCUGAU”, for which the “apparent Kd” value reads like this: under setting [1], 0.0158 µM; under setting [2], 0.028 µM. In the case of “UGGUGCUAGGGAGGAUAUGGGAAGAUACAUGAGGAUCACCCAUGUUUAAGAAUGCCGAGAGGCAACUAGAAGGCCCUAGUACCU”, the “apparent Kd” value runs as follows: under setting [3], 0.457 µM; under setting [4], 0.0209 µM. The like results for “CCUCCAUCAUGAGGAUAUGGCACCUUAUUGGUGCCAGAAGGCAUGUCUCUUGACAUGAGGAUCACCCAUGUAAUAAAUUGGAGG” were, in that order, 1.15 µM and 0.109 µM. Take “UUGAGGUAGGAGAAGGACAGAGGCGGAAACACAAACAUGAGGAUCACCCAUGUAGGAUAUCCUAACUAACGAGGAUACCUCAAG”: the “apparent Kd” value runs as follows: under setting [1], 0.00649 µM; under setting [2], 0.00753 µM. With “UUUUAGGGAGGAUAUACAUUUUUUUUAUUAUCCUCAUUAAUACAUGAGGAUCACCCAUGUAGAAGGCCCAUUUU”, the “apparent Kd” value by setting is: under setting [1], 0.0392 µM; under setting [2], 0.164 µM. As to “CGCGAACAGUUUAACAUGAGGAUCACCCAUGUGGACUCAUGGUAGGAUAUCGGGAAGGAGGAAACCGAGAAGGGCUGGUGAGCC”, the “apparent Kd” value runs as follows: under setting [3], 0.583 µM; under setting [4], 0.419 µM. Regarding “UCGUGAAGGACAGGAUAUGGACAUGAGGAUCACCCAUGUACAUGGGAAUAUAUACUGAAUUUGUACUAGAAGGGUUACAUAAAU”, the “apparent Kd” value was 0.0261 µM under setting [1] and 0.0201 µM under setting [2].

With “GCCAUCGCAUGAGGAUAUGCUCGGGUUUCCCGAGCAGAAGGCAUGUGAUAACACAUGAGGAUCACCCAUGUAGUUAAGAUGGCA”, the “apparent Kd” value is, setting by setting: under setting [3], 0.00569 µM; under setting [4], 0.00483 µM. The like results for “AGACCGCUACGCCGGUUUCACGCACAGGAUAUGCGGUUACAUGAGGAUCACCCAUGUGGCCAUGUGCAGAAGGGUGGUUCGUUA” were, in that order, 0.0361 µM and 0.0115 µM. As for “UCCUUGUCCUGAGGAUAUCCGUGGUUCCCGAAAGGAGAAGGCAGGACAUGAGGAUCACCCAUGUACCCAGAUAUCGUACAGAGA”, the “apparent Kd” value is 0.0504 µM under setting [1] and 0.36 µM under setting [2]. In the case of “AGGAGAAAUGUAGGAUAUGGAUAUAUAUAUGGGCAAAGCGCAUAUAUAUAUCCAGAAGGACAUGAGGAUCACCCAUGUUUCCCU”, the “apparent Kd” value reads like this: under setting [1], 0.0118 µM; under setting [2], 0.013 µM.

With “UUCGAACAAGUCAGGAUAUGGUUAUUGGUGUGUGACUAGAAGGGACAUGAGGAUCACCCAUGUGCACCUACCAU”, the “apparent Kd” value is, setting by setting: under setting [1], 0.016 µM; under setting [2], 0.0167 µM. Consider “AUGGCUAAUGAGAAGGUGUAUAUAAAUUAUAUACAAGGAUAUCGGUCAAGCAUGAAAACAUGAGGAUCACCCAUGUAAAGCCAU”, for which the “apparent Kd” value is 0.00937 µM under setting [3] and 0.00757 µM under setting [4].

As for “UUUAUGUCAGGAUAUGAUUAGAUCUACUUCGGUAGAUCUAAUCAGAAGGGACAUGAGGAUCACCCAUGUUUUUU”, the “apparent Kd” value runs as follows: under setting [1], 0.0438 µM; under setting [2], 0.223 µM. For “AAUUAUUAUUGAGGAUAUGGUAGUGAAACACUACCAGAAGGCGGUAUAAACAUGAGGAUCACCCAUGUGAGCCUGAUGCUUAUG”, the “apparent Kd” value is 0.0242 µM under setting [1] and 0.0442 µM under setting [2]. Turning to “CGGACCCGAGGAUAUCGUAAACCCGACAUGAGGAUCACCCAUGUCAUCCUCACGGCGCCACGAGAAGGCGGUGUUA”, the “apparent Kd” value under setting [1] turned out to be 0.0242 µM and the “apparent Kd” value under setting [2] was determined as 0.0757 µM. The like results for “AUCAACCAGGCAGGAUAUCAAUGUGGCCUCAUCGUACACCCUCGCAACAUGAGGAUCACCCAUGUUGAGAAGGGCCAAUUGAGA” were, in that order, 0.00852 µM and 0.00899 µM. Consider “CGGGUGGUCCUCCGGGAUUGGACACAGGAUAUCCGCGAGAACAUGAGGAUCACCCAUGUACAUGAGGAGAAGGGUGGACGAAGA”, for which the “apparent Kd” value is, setting by setting: under setting [3], 0.0561 µM; under setting [4], 0.0112 µM.

As for “GGAGGACAUGAGGAUCACCCAUGUGGAUGAACGCUAGGAUAUGCGUGCAGGAAGAGUGGAGCAGAAGGAGUGGGUU”, the “apparent Kd” value turned out to be 0.0282 µM under setting [3] and 0.0232 µM under setting [4].

As to “AAUAGGCUCGCGCAGGAUAUGGAUCAUUCCACAUGAGGAUCACCCAUGUUAAGGAGCCUUUGCAUCCAGAAGGGUGUUGGUCUUU”, the “apparent Kd” value is, setting by setting: under setting [3], 0.0972 µM; under setting [4], 0.0179 µM. In the case of “AAUUGCCUAGGAUAUACUUGGGCCCGCUCAUACUCCAAUGGACAUGAGGAUCACCCAUGUAGAAGGAGGACCCA”, the “apparent Kd” value is, setting by setting: under setting [1], 0.0172 µM; under setting [2], 0.0394 µM.

Regarding “AUUUUGUCAGGAUAUGAGUAGUAGGACGAAAGUGUUAUUAUUUAGAAGGGACAUGAGGAUCACCCAUGUUUCUC”, the “apparent Kd” value is 0.0123 µM under setting [1] and 0.0158 µM under setting [2]. “GGAAGGUCAGGAUAUGCGAGGGAGUGGGAAAUAGGAUGGUAGCAGAAGGGACAUGAGGAUCACCCAUGUUAGGA”: the “apparent Kd” value was 0.031 µM under setting [1] and 0.0273 µM under setting [2].

Take “CCUGCACAUGAGGAUCACCCAUGUUAGGAUAUCUCGCCGCCUAAACGAAUGGUGGCCCAGAGAAGGAACAGGGC”: the “apparent Kd” value reads like this: under setting [1], 0.0286 µM; under setting [2], 0.0413 µM. Consider “CAGCGAUAGCUGAACAAUCUAUCUGAGGAUAUUCAUAUAAAACAUGAGGAUCACCCAUGUAAUUGGGAGAAGGCAGAUAGAUUG”, for which the “apparent Kd” value is, setting by setting: under setting [3], 0.0224 µM; under setting [4], 0.00611 µM. Turning to “GUCUUGUCAGGAUAUCUUACAUAACAAUCGUAGUUACCAUUGGAGAAGGGACAUGAGGAUCACCCAUGUUAGCC”, the “apparent Kd” value is, setting by setting: under setting [1], 0.0172 µM; under setting [2], 0.0191 µM. The like results for “AGAAAACAUGAGGAUCACCCAUGUGAGGAUAUCGAUGUCCAAGCCCGGGUGCGGGACUCGAGAAGGCACUUGGG” were, in that order, 0.0557 µM and 0.0368 µM.

As for “UAAUGUUAGCGAGGAUAUCGUUUAUUGAAGUUACGAGAAGGCGCUCUUCUUACAUGAGGAUCACCCAUGUCUGUUUUGCAUGAU”, under setting [4], the “apparent Kd” value was determined as 0.0519 µM. Consider “AUUAUAUAGUAAGGAUAUUGAUUAUUAUUUUAACAUGAGGAUCACCCAUGUAGCCUUAUGUAUAACAAGAAGGUACAUUUAUUA”, for which the “apparent Kd” value reads like this: under setting [1], 0.0562 µM; under setting [2], 0.0584 µM.
